This is an account of results in ChEMBL document CHEMBL3421563, “Potent Irreversible Inhibitors of LasR Quorum Sensing in Pseudomonas aeruginosa” (ACS Med Chem Lett, 2015).

The nature of data set [1]: Antagonist activity at Pseudomonas aeruginosa LasR expressed in Escherichia coli BL21 DE3 after 4 to 6 hrs by GFP reporter gene assay. The essentials: (§1)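 GFP-based LasR antagonist bioassay. IC50 is the mean of triplicate runs, range as 95% confidence interval. Percent inhibition of GFP is measured at 100 μM relative to Br-HSL positive control, which is set at 100% inhibition.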

Data set [2] relates to Pseudomonas aeruginosa. Nature of the data set: Effect on growth of Pseudomonas aeruginosa PA14 at 12.5 to 25 uM. The essentials:
(§2)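 Growth of PAO1 and PA14 in the pyocyanin cultures is followed by cell density at A600.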

For data set [3], the target named is T1, Transcriptional activator protein LasR (Pseudomonas aeruginosa (strain ATCC 15692 / PAO1 / 1C / PRS 101 / LMG12228)) (UniProt P25084).
T1 sequence (whole entry): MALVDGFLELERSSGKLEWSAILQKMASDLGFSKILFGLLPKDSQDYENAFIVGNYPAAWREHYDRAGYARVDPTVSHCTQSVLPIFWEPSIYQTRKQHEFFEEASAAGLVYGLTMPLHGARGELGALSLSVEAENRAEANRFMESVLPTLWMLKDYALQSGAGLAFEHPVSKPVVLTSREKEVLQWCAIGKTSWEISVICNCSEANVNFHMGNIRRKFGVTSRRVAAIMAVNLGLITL
The data set is described as follows: Antagonist activity at LasR in Pseudomonas aeruginosa PA14 assessed as inhibition of static biofilm thickness grown in rich media after 36 hrs by SYTO-9 nucleic acid staining-based confocal microscopic analysis. The essentials: (§3)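 PA14 biofilms grown 36 h in Luria broth, stained with SYTO-9 and imaged by confocal fluorescence microscopy. Biomass and thickness are computed from the images. Images are taken in duplicate and imaging is repeated three times.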

Data set [4] deals with T1, Transcriptional activator protein LasR (Pseudomonas aeruginosa (strain ATCC 15692 / PAO1 / 1C / PRS 101 / LMG12228)). Nature of the data set: Antagonist activity at LasR in Pseudomonas aeruginosa PA14 assessed as inhibition of overall static biofilm biomass grown in rich media after 36 hrs SYTO-9 nucleic acid staining-based confocal microscopic analysis. The essentials:
as §3

Data set [5] has the same target. Nature of the data set: Antagonist activity at LasR in Pseudomonas aeruginosa PA14 assessed as inhibition of static biofilm thickness grown in rich media at 12.5 to 25 uM after 36 hrs SYTO-9 nucleic acid staining-based confocal microscopic analysis.
For data set [6] the target is unchanged. Nature of the data set: Antagonist activity at Pseudomonas aeruginosa LasR expressed in Escherichia coli BL21 DE3 at 100 uM after 4 to 6 hrs by GFP reporter gene assay relative to Br-HSL. The essentials:
as §1

Data set [7] shares this target. Nature of the data set: Irreversible antagonist activity at Pseudomonas aeruginosa LasR expressed in Escherichia coli BL21 DE3 at 10 to 100 uM after 4 to 6 hrs by GFP reporter gene assay in presence of LasR agonist 3-oxo-C12HSL. The essentials:
(§4)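 Competition format of the GFP LasR bioassay: antagonist held at a fixed concentration while a dose-response curve of native agonist 3-oxo-C12 HSL is run; the maximal activation and the curve are compared.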

The target is the same in data set [8]. The data set is described as follows: Antagonist activity at LasR in Pseudomonas aeruginosa PA14 assessed as inhibition of static biofilm biomass grown in rich media at 12.5 to 25 uM after 36 hrs SYTO-9 nucleic acid staining-based confocal microscopic analysis.
Data set [9] has the same target. The data set is described as follows: Antagonist activity at LasR in Pseudomonas aeruginosa PA14 assessed as decrease in pyocyanin level in cell-free supernatants after 12 hrs. The essentials: (§5)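 Cell-free supernatants from PAO1 or PA14 cultures. Pyocyanin is read directly as absorbance at 695 nm, in triplicate. Cell density is read at A600 in parallel.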
For data set [10] the target is unchanged. Nature of the data set: Antagonist activity at LasR in Pseudomonas aeruginosa PAO1 assessed as decrease in pyocyanin level in extracted and acidified cell-free supernatants after 12 hrs. The essentials:
(§6)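 Cell-free culture supernatants undergo a pyocyanin-selective extraction and acidification, then absorbance is read at 520 nm.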

The target is the same in data set [11]. The data set is described as follows: Antagonist activity at LasR in Pseudomonas aeruginosa PAO1 assessed as decrease in pyocyanin level in cell-free supernatants after 12 hrs. The essentials:
as §5

Data set [12] has the same target. The data set is described as follows: Antagonist activity at LasR in Pseudomonas aeruginosa PA14 assessed as inhibition of static biofilm formation after 48 hrs by crystal violet staining. The essentials: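 Static PA14 cultures; 48 h biofilms quantified by crystal violet staining, absorbance at 550 nm.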
Data set [13] has the same target. The data set is described as follows: Antagonist activity at LasR in Pseudomonas aeruginosa PA14 assessed as inhibition of overall static biofilm morphology grown in rich media at 12.5 to 25 uM after 36 hrs SYTO-9 nucleic acid staining-based confocal microscopic analysis.
In data set [14] the test system is Pseudomonas aeruginosa. The data set is described as follows: Effect on growth of Pseudomonas aeruginosa PAO1 at 12.5 to 25 uM. The format is organism-based. Particulars: in vivo. The essentials: as §2
In data set [15] the target is T1, Transcriptional activator protein LasR (Pseudomonas aeruginosa (strain ATCC 15692 / PAO1 / 1C / PRS 101 / LMG12228)). Nature of the data set: Antagonist activity at LasR in Pseudomonas aeruginosa PA14 assessed as decrease in pyocyanin level in extracted and acidified cell-free supernatants after 12 hrs. The essentials:
as §6

Data set [16] concerns the target T2, Transcriptional activator protein LasR (Pseudomonas aeruginosa (strain ATCC 15692 / PAO1 / 1C / PRS 101 / LMG12228), UniProt P25084).
T2 sequence (P25084 whole entry): T1 sequence (whole entry)
The data set is described as follows: Agonist activity at Pseudomonas aeruginosa LasR expressed in Escherichia coli BL21 DE3 after 4 to 6 hrs by GFP reporter gene assay.

Data set [17] addresses T1, Transcriptional activator protein LasR (Pseudomonas aeruginosa (strain ATCC 15692 / PAO1 / 1C / PRS 101 / LMG12228)). Nature of the data set: Irreversible antagonist activity at Pseudomonas aeruginosa LasR expressed in Escherichia coli BL21 DE3 at 10 to 50 uM after 4 to 6 hrs by GFP reporter gene assay in presence of LasR agonist 3-oxo-C12HSL. The essentials: as §4
Data set [18] relates to Pseudomonas aeruginosa. The data set is described as follows: Effect on growth of Pseudomonas aeruginosa up to 200 uM. The format is organism-based. Particulars: in vivo. The essentials:
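Bacterial growth is monitored by OD600 at concentrations up to 200 μM.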

For data set [19], the target named is T2, Transcriptional activator protein LasR. Nature of the data set: Agonist activity at Pseudomonas aeruginosa LasR.
Data set [20] addresses T1, Transcriptional activator protein LasR (Pseudomonas aeruginosa (strain ATCC 15692 / PAO1 / 1C / PRS 101 / LMG12228)). Nature of the data set: Non-competitive antagonist activity at Pseudomonas aeruginosa LasR expressed in Escherichia coli BL21 DE3 at 40 to 80 uM after 4 to 6 hrs by GFP reporter gene assay in presence of LasR agonist 3-oxo-C12HSL. The essentials:
as §4

The source made the active and inactive calls. No cut-off for these calls is given here. A value given as a limit tells only on which side of the number the result lay.

In turn, `O=C(CCCN1C(=O)C=CC1=O)Oc1c(Br)cc(Br)cc1CNC(=O)c1ccccc1[N+](=O)[O-]` returned an IC50 in data set [1] of 1.5 µM. Moreover, the Activity result in the data set on Pseudomonas aeruginosa [2] and in the data set on Pseudomonas aeruginosa [14] was “Non-toxic” throughout. The inhibition result in data set [3] is “Dose-dependent effect”; in data set [4], “Dose-dependent effect”; in [6], 101%; in data set [9], “Dose-dependent effect”; in data set [10], “Dose-dependent effect”; in data set [11], “Dose-dependent effect”. The inhibition entry in data set [12] and in data set [15] was “Dose-dependent effect” throughout. The inhibition result in data set [5], in data set [7], in data set [8] and in data set [13] was “Active” in each case.
Turning to `O=C(CCl)NCCC(=O)Oc1c(Br)cc(Br)cc1CC(=O)Nc1ccccc1[N+](=O)[O-]`, the IC50 in [1] worked out at 99.5 µM. Further, in data set [6], the inhibition was found to be 79%.
As to `O=C(Cc1cc(Br)cc(Br)c1OC(=O)CCCN1C(=O)C=CC1=O)Nc1ccccc1[N+](=O)[O-]`, in data set [1], the IC50 is 78.1 µM. In addition, the inhibition in data set [6] came out at 30%.
With `O=C(CCl)NCC(=O)Oc1c(Br)cc(Br)cc1CC(=O)Nc1ccccc1[N+](=O)[O-]`, it took 73.8 µM to reach half-maximal inhibition in data set [1] (IC50). The inhibition in data set [6] amounted to 91%.
Consider `O=C(Cc1cc(Br)cc(Br)c1OC(=O)CCN1C(=O)CCC1=O)Nc1ccccc1[N+](=O)[O-]`, for which, in data set [1], the IC50 was above 100 µM. Further, the EC50 in data set [16] stood at 0.0036 µM.
For the molecule `O=C(Cc1ccc(Br)cc1)N[C@H]1CCOC1=O`, the IC50 in [1] worked out at 16.4 µM.
The molecule `O=C(Cc1cc(Br)cc(Br)c1OC(=O)CN1C(=O)C=CC1=O)Nc1ccccc1[N+](=O)[O-]` displayed an IC50 in [1] of 86.8 µM. Besides, the inhibition in data set [6] was 56%.
`O=C(Cc1cc(Br)cc(Br)c1OC(=O)CCN1C(=O)C=CC1=O)Nc1ccccc1[N+](=O)[O-]` came in with an IC50 in [1] of 3.6 µM. Besides, in [6], the inhibition came to 98%. Moreover, in data set [17], the inhibition result is “Active”.
Take `O=C(CCCN=C=S)Oc1c(Br)cc(Br)cc1CNC(=O)c1ccccc1[N+](=O)[O-]`: the IC50 in data set [1] was above 200 µM. For the same molecule, the Activity result with Pseudomonas aeruginosa [18] was “Non-toxic”. For the same molecule, the inhibition in data set [6] was determined as 26%.
On the same counts, the results for `O=C(Cc1cc(Br)cc(Br)c1OCCCN=C=S)Nc1ccccc1[N+](=O)[O-]` are above 200 µM, “Non-toxic” and 55%.
On to `O=C(Cc1cc(Br)cc(Br)c1OC(=O)CCCN=C=S)Nc1ccccc1[N+](=O)[O-]`, for which inhibition in data set [1] was half-maximal at 148 µM (IC50). Besides, the Activity entry in the data set with Pseudomonas aeruginosa [18] is “Non-toxic”. Further, in data set [6], the inhibition is 69%.
Take `O=C(Oc1c(Br)cc(Br)cc1CNC(=O)c1ccccc1[N+](=O)[O-])c1ccccc1Cl`: in [19], the EC50 came out at 0.028 µM.
For the molecule `O=C(Cc1cc(Br)cc(Br)c1OCCCCN=C=S)Nc1ccccc1[N+](=O)[O-]`, the IC50 in data set [1] turned out to be 145 µM. The Activity result in the data set on Pseudomonas aeruginosa [18] was “Non-toxic”. Also, the inhibition entry in data set [20] was “Active”. Besides, in data set [6], the inhibition turned out to be 61%.
Molecule `O=C(CCN1C(=O)C=CC1=O)Oc1c(Br)cc(Br)cc1CNC(=O)c1ccccc1[N+](=O)[O-]` displayed an IC50 in data set [1] of 51.9 µM. The inhibition in [6] worked out at 32%.
With `O=C(CCCN1C(=O)CCC1=O)Oc1c(Br)cc(Br)cc1CNC(=O)c1ccccc1[N+](=O)[O-]`, the IC50 in data set [1] is above 100 µM. Also, a half-maximal response in data set [16] (EC50) required 0.119 µM.
